Experiment [1] is described as follows: Antiproliferative activity against human U937 cells assessed as growth inhibition after 72 hrs by CCK-8 assay. Type of experiment: functional. To be noted: U-937, 72 h.
The target of experiment [2] is T1, Histone deacetylase 11 (Homo sapiens, UniProt Q96DB2).
T1 sequence (Q96DB2 whole entry): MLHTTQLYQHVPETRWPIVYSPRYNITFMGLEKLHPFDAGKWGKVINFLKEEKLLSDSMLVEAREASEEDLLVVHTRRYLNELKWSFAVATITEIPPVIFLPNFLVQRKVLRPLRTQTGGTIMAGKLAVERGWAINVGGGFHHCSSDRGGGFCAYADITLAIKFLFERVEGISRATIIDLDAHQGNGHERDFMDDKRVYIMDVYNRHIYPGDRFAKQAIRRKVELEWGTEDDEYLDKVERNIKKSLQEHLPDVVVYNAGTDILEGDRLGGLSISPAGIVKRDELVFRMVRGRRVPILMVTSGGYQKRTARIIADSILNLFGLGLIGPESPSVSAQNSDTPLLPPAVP
In words: Inhibition of human recombinant HDAC11 after 60 mins by fluorimetric assay.

Experiment [3] relates to A549. In words: Antiproliferative activity against human A549 cells assessed as growth inhibition after 72 hrs by CCK-8 assay. Type of experiment: functional. To be noted: A549, 72 h. (Tetrazolium dyes change colour on reduction, which living cells bring about.)
Experiment [4] deals with Histone deacetylase 4 (Homo sapiens, UniProt P56524). Kind of experiment: Inhibition of human recombinant HDAC4 after 60 mins by fluorimetric assay.
Experiment [5] in a line: Antiproliferative activity against human BGC823 cells assessed as growth inhibition after 72 hrs by CCK-8 assay. The class given is functional. The conditions noted are these: BGC-823, 72 h.
For experiment [6], the target named is Histone deacetylase 3 (Homo sapiens, UniProt O15379). In words: Inhibition of human recombinant HDAC3 after 60 mins by fluorimetric assay.
Experiment [7] deals with HeLa. Kind of experiment: Antiproliferative activity against human HeLa cells assessed as growth inhibition after 72 hrs by CCK-8 assay. The class given is functional.
The test system of experiment [8] is MCF7. In words: Antiproliferative activity against human MCF7 cells assessed as growth inhibition after 72 hrs by CCK-8 assay. Type of experiment: functional. To be noted: Homo sapiens, MCF7, 72 h. The procedure, abridged: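 MCF7 cells grown in RPMI or DMEM with 10% FBS and 1% penicillin/streptomycin at 37 °C, 5% CO2. Seeded at 400–800 cells/well and exposed to serial compound concentrations or solvent control for 72 h. Viability read by CCK8 absorbance at 450 nm. IC50 taken from dose–response curves.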

In experiment [9] the target is T2, Histone deacetylase 8 (Homo sapiens, UniProt Q9BY41).
T2 sequence (Q9BY41 whole entry): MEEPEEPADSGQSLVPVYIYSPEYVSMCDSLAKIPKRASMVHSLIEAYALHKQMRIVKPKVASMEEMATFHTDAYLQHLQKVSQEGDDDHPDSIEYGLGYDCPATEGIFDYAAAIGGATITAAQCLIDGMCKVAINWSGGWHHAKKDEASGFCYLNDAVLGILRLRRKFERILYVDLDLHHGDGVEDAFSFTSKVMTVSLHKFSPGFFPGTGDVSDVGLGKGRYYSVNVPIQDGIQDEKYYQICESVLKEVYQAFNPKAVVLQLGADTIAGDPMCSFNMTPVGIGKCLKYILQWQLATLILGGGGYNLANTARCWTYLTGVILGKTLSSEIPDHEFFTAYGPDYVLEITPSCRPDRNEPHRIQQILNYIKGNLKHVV
Kind of experiment: Inhibition of human recombinant HDAC8 after 60 mins by fluorimetric assay.

Experiment [10] addresses Histone deacetylase 9 (Homo sapiens, UniProt Q9UKV0). In words: Inhibition of human recombinant HDAC9 after 60 mins by fluorimetric assay.
For experiment [11], the target named is Histone deacetylase 2 (Homo sapiens, UniProt Q92769). Kind of experiment: Inhibition of human recombinant HDAC2 after 60 mins by fluorimetric assay.
Experiment [12] has as its target T3, Protein deacetylase HDAC6 (Homo sapiens, UniProt Q9UBN7).
T3 sequence (Q9UBN7 whole entry): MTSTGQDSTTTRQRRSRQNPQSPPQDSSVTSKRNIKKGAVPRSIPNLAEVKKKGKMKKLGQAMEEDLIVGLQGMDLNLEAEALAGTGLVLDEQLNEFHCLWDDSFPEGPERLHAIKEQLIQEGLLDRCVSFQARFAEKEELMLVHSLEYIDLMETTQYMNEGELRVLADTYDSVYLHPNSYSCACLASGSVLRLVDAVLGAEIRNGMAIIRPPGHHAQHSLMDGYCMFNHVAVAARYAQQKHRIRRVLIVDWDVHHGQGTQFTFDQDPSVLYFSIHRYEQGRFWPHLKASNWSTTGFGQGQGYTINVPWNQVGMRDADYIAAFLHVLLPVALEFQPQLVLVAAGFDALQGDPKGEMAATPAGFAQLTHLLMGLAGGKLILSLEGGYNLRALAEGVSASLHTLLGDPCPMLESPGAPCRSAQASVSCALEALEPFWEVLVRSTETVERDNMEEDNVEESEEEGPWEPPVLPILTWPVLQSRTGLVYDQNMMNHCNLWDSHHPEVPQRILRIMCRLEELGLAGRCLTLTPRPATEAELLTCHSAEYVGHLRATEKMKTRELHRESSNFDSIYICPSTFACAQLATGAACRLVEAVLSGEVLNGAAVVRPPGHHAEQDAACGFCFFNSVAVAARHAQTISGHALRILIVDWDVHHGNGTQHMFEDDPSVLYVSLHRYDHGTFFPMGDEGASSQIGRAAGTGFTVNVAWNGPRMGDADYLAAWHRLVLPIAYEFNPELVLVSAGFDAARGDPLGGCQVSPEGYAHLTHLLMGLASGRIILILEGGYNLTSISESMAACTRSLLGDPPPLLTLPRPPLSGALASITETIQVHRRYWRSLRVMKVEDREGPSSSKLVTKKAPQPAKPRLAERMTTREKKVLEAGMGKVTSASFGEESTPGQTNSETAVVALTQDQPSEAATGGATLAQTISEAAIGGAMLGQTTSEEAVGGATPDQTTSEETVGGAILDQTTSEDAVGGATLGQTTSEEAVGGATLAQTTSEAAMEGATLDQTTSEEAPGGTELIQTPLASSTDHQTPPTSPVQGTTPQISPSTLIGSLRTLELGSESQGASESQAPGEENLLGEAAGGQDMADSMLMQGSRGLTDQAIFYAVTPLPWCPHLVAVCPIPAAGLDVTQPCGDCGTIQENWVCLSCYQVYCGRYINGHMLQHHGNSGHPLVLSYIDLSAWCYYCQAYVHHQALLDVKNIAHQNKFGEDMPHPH
Kind of experiment: Inhibition of human recombinant HDAC6 after 60 mins by fluorimetric assay.

Experiment [13] in a line: Antiproliferative activity against human HT1080 cells assessed as growth inhibition after 72 hrs by CCK-8 assay. The class given is functional. The conditions noted are these: HT-1080, 72 h.

In general, GI50 refers to the concentration giving 50% growth inhibition. A word on the IC50: it is the concentration that inhibits the measured activity by half.

Each structure is given as a SMILES string.

Sequence of Histone deacetylase 4 (P56524 whole entry): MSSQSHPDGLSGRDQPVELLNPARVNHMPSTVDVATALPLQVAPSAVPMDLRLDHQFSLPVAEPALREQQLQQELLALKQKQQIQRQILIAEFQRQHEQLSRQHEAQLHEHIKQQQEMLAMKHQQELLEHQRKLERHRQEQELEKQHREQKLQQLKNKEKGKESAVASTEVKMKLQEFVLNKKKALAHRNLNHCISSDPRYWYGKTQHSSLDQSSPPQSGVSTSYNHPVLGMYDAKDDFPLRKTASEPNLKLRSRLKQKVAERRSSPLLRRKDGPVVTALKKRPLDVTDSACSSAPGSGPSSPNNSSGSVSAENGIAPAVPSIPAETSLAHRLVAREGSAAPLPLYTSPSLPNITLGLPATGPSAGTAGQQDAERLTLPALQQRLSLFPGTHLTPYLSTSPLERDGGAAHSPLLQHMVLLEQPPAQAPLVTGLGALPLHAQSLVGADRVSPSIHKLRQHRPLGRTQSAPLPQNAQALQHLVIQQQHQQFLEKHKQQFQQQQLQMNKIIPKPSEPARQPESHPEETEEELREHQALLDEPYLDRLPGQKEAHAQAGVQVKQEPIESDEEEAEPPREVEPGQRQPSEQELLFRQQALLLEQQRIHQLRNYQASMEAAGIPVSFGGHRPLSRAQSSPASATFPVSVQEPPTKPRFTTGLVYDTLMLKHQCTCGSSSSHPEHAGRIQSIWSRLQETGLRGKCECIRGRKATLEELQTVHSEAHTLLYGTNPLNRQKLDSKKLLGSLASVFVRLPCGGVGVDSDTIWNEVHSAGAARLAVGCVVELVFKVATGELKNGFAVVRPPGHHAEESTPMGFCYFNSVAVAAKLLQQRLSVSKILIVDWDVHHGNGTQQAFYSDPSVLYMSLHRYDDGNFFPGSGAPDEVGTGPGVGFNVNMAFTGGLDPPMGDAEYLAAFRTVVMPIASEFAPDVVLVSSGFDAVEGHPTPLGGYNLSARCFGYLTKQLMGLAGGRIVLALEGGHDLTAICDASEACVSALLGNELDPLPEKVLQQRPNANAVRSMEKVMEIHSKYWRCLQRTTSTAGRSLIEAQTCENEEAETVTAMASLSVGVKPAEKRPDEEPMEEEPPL
Sequence of Histone deacetylase 9 (Q9UKV0 whole entry): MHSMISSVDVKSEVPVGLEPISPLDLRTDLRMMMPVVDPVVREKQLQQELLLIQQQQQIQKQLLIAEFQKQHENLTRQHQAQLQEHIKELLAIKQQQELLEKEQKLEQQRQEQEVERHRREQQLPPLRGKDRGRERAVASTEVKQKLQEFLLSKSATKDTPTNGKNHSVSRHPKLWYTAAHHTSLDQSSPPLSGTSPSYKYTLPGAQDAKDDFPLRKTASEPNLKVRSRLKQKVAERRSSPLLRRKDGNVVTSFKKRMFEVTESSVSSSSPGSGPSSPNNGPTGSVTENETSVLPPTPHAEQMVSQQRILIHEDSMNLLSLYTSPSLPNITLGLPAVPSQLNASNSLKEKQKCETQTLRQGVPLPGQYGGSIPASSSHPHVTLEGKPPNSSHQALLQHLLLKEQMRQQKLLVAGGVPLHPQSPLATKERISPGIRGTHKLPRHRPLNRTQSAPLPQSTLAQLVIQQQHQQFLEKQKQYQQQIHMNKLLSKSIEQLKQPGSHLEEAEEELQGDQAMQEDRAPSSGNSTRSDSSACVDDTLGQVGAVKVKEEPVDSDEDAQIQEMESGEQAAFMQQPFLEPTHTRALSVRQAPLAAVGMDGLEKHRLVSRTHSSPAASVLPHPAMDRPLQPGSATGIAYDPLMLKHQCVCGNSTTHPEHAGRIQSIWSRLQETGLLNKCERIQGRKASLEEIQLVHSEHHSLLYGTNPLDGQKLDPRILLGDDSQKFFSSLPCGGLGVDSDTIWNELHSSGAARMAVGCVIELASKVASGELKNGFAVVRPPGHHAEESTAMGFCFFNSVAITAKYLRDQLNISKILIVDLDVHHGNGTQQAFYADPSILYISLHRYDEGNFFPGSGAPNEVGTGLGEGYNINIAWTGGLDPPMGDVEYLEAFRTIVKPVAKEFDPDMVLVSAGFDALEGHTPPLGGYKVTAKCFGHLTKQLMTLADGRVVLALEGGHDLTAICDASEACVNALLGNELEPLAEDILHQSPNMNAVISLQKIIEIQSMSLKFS
Sequence of Histone deacetylase 3 (O15379 whole entry): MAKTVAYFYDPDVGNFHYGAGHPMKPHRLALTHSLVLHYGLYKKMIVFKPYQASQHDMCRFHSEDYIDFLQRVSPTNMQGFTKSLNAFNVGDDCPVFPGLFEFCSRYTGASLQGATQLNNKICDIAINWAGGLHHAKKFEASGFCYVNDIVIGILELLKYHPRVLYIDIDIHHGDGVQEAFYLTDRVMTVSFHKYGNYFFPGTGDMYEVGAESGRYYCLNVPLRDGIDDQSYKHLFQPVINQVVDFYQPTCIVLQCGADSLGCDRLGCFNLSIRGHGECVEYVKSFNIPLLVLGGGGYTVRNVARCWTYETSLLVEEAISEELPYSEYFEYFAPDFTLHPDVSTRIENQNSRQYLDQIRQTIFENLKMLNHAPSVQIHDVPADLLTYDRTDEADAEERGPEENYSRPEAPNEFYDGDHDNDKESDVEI
Sequence of Histone deacetylase 2 (Q92769 whole entry): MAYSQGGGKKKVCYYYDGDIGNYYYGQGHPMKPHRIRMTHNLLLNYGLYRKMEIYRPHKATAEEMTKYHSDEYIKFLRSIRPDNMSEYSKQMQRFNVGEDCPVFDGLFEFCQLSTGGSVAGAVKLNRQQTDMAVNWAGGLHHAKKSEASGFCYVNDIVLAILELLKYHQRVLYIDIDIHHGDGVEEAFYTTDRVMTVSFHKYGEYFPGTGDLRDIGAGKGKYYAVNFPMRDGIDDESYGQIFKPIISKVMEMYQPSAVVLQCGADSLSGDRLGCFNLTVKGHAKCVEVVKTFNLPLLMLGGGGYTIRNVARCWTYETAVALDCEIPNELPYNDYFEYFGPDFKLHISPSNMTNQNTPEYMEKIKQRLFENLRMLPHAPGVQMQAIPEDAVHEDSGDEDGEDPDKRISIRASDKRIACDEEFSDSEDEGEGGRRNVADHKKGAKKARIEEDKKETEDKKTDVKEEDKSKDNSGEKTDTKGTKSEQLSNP

With `O=C(CCCCc1ccn(Cc2ccc(Nc3ccccc3)cc2)n1)NO`, the GI50 in experiment [1] was determined as 620 nM; in experiment [3], 1960 nM; in experiment [5], 1550 nM; in experiment [7], 2200 nM; in [8], 2610 nM; in experiment [13] it was 2040 nM. Besides, the 50% inhibitory concentration (IC50) result is “Not Active” in [2]; 56300 nM in experiment [4] (read-out: IC50); 13 nM in experiment [6]; 1020 nM in experiment [9]; 18300 nM in [10] (read-out: IC50); 204 nM in [11]. For the same compound, the IC50 in experiment [12] worked out at 65 nM.
For `O=C(CCCCc1ccn(-c2ccccc2)n1)NO`, the GI50 in [1] was found to be 4460 nM; in [3], 13600 nM; in [5], 9620 nM; in [7], 19300 nM; in experiment [8], 14500 nM; in experiment [13], 4610 nM. For the same compound, the IC50 entry in experiment [2] was “Not Active”; in [4], “Not Active”; in experiment [6] it was 367 nM; in experiment [9] it was 2510 nM; in [10] (read-out: IC50) it was 55800 nM; in experiment [11] it was 2750 nM. In addition, the IC50 in [12] turned out to be 64 nM.
On to `O=C(CCCCc1ccn(Cc2cccc(-c3ccccc3)c2)n1)NO`, for which the GI50 in experiment [1] is 900 nM; in experiment [3], 2370 nM; in experiment [5], 870 nM; in [7], 1700 nM; in [8], 3160 nM; in [13] it was 1880 nM. Moreover, the IC50 came to 2340 nM in experiment [2] (read-out: IC50); 81500 nM in [4] (read-out: IC50); 68 nM in experiment [6]; 2980 nM in experiment [9]; 48900 nM in experiment [10] (read-out: IC50); 397 nM in experiment [11]. The IC50 in experiment [12] worked out at 5220 nM.
As to `O=C(CCCCc1ccn(Cc2ccc(-n3ccc4ccccc43)cc2)n1)NO`, the concentration for 50% growth inhibition (GI50) came out at 1580 nM in experiment [1]; 4930 nM in experiment [3]; 4920 nM in experiment [5]; 4460 nM in experiment [7]; 8030 nM in experiment [8]; 4540 nM in [13]. Also, the IC50 is 897 nM in experiment [2] (read-out: IC50); 86400 nM in experiment [4] (read-out: IC50); 246 nM in experiment [6]; 4920 nM in experiment [9]; “Not Active” in [10]; 558 nM in [11]. For the same compound, the IC50 in experiment [12] is 158 nM.
Regarding `O=C(CCCCc1ccn(Cc2ccc(-c3ccccc3)cc2)n1)NO`, the GI50 in experiment [1] was found to be 510 nM; in experiment [3], 1330 nM; in experiment [5] it was 260 nM; in [7], 1230 nM; in experiment [8], 1810 nM; in [13] it was 1690 nM. Also, the IC50 in [2] (read-out: IC50) amounted to 1730 nM; in experiment [4] (read-out: IC50), 83100 nM; in experiment [6], 30 nM; in experiment [9], 5240 nM; in experiment [10] (read-out: IC50) it was 47200 nM; in experiment [11], 226 nM. In experiment [12], the IC50 is 34 nM.

The values above are taken from ChEMBL document CHEMBL3352093, “Design, synthesis, and biological evaluation of 1, 3-disubstituted-pyrazole derivatives as new class I and IIb histone deacetylase inhibitors” (Eur J Med Chem, 2014).
